# Bioassay records as filed in PubChem.
# Lipid droplet: modulators of hepatic lipid droplet formation; AML12 mouse hepatocytes, oleate lipid droplets, BODIPY imaging; inhibition, % at 6.5 µM; hit rate 0.4% among 240,000; AID 1656;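 active means lipid droplet intensity inhibited by at least 50%, with more than 500 cells counted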
#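 Material: mouse AML12 hepatocyte cell line, fixed after treatment; Timing: compound with oleate, overnight; Technique: high-content imaging of BODIPY-stained droplets and DAPI nuclei; Probe or stimulus: oleate, 100 µM final; Dosing: compound at 6.5 µM only.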
# Platelet DG rel: platelet dense granule release activity; human platelet-rich plasma, SFLLRN dense granule ATP release, luminescence; inhibition, %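 (compounds screened at 7.5 µM in platelet-rich plasma)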; hit rate 0.22% among 300,000; AID 1663;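 active means mean replicate score, as percent of positive control, at or above 50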
# STAT1 inh: reduces IFN-gamma driven STAT1 reporter signal; NIH 3T3 STAT1-luciferase reporter, luminescence; inhibition, % at 5.5 µM; hit rate 0.35% among 200,000;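 active means inhibition above a set limit, the mean inhibition across all tested compounds plus 3 SD, cut at about 34% in these data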;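 further: 0% = IFN-gamma with DMSO and 100% = IFN-gamma with 300 µM nifuroxazide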
# TAG inh: reduces triacylglycerol accumulation in H9c2 cells | Nile Red lipid (TAG) fluorescence; cells loaded with 200 µM oleic acid | inhibition, % at 12.5 µM | hit rate 0.66% among 230,000 | AID 651582;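 active means pattern-corrected inhibition of lipid staining of at least 50% with the nuclear-stain viability signal not falling by more than 50%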;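 further: 0% = DMSO wells and 100% = triacsin C control wells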
# PPC-1+TRAIL kill: PPC-1 cancer cell killing with TRAIL present; AID 1443; PPC-1 cells + TRAIL, ATPLite viability luminescence; cell killing (% activity), % at 4 µM or 5 µM; hit rate 0.41% among 220,000;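 active means cell killing above 50% in the first pass at 4 µM, then a duplicate retest at 5 µM averaging 50% or more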;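 further: plate controls were cells with TRAIL plus DMSO for no effect and medium-only wells lacking cells for full effect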
# STAT3 blocker: inhibitors of IL-6 induced STAT3 signaling. U3A cells, IL-6 STAT3-luciferase reporter, luminescence; host cell line lacks STAT1. inhibition, % at 5.5 µM. hit rate 0.89% among 190,000;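 active means inhibition above the mean inhibition across all screened compounds plus 3 SD, cut at about 44% in these data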;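 further: 0% = DMSO only wells and 100% = 100 µM nifuroxazide control wells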
# PPC1 cytotox: PPC-1 cell cytotoxicity. hit rate 50% among 1,200. cytotoxicity, % at 5 µM. shares compounds with PPC-1+TRAIL kill. PPC-1 viability, ATPlite luminescence, overnight;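 active means reconfirmed compounds whose average cytotoxicity reaches 50% or more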;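 further: 0% = DMSO-treated cells and 100% = wells holding medium but no cells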
# Active calls of the source: *; · = not tested or not shown. Rows were chosen to be rich in hits. Some 1.5% of all compounds tested hit in one or more screens of this group.
SMILES,Lipid droplet,Platelet DG rel,STAT1 inh,TAG inh,PPC-1+TRAIL kill,STAT3 blocker,PPC1 cytotox
CC1CCCN(c2ncnc3c2cnn3-c2ccc(Cl)cc2)C1 (stereo unspecified),-13,-3,·,-20,79*,·,79*
CC(=O)N=c1sc2ccccc2n1C,·,7,4,-13,17,16,·
Cc1cc(C)c2c(N)c(C(=O)Nc3ncc(C)s3)sc2n1,-9,·,87*,7,96*,108*,96*
CC(NS(=O)(=O)c1ccc(Br)cc1F)[C@H](O)c1ccccc1 (stereo partly specified),·,·,·,-5,·,·,·
O=C1Nc2cccc3c2N(CCC3)C2=C1CCC2,·,·,·,0,·,·,·
Cc1noc(C)c1S(=O)(=O)N(C)C[C@H]1OCc2cnnn2CCCC(=O)N([C@@H](C)CO)C[C@H]1C,·,·,·,-19,·,·,·
CCOc1ccc(CN(C)CC(=O)NNC(=O)c2ccc(Cl)cc2)cc1OC,0,-3,5,-5,5,8,·
COc1ccc(N/N=C(/N=Nc2nc(C)cc(=O)[nH]2)c2ccccc2)cc1,-70,23,-19,16,61*,25,58*
Cc1csc(NC(=O)c2ccc(N3CCCC3=O)cc2)n1,-27,44,65*,5,56*,89*,53*
COc1ccc(N=CC2=C(O)c3ccccc3C2=O)c(OC)c1,·,51*,74*,1,82*,99*,85*
Cc1nnc(SC(C)C(=O)N2CCc3ccccc32)s1 (stereo unspecified),1,-3,-1,12,2,0,·
COc1ccc(CNC(=O)c2c(C)oc3c2C(=O)c2ccccc2C3=O)cc1,-14,10,-12,101*,59*,-2,57*
Cc1ccc(C(=O)CN2C(=O)c3ccccc3S2(=O)=O)cc1,-5,3,·,6,45,·,46
Cc1ccc(C(=O)Nc2nc3c(s2)CCCC3)o1,1,26,-37,-18,52*,26,53*
CCOc1ccc(-c2ccc(SCC(=O)Nc3nnc(C)s3)nn2)cc1,-3,3,-4,11,74*,22,75*
O=C(N=Nc1c(O)[nH]c2ccccc12)c1ccc(CN2CCOCC2)cc1,13,6,-9,3,6,13,·
O=C(/C=C/Nc1ccccc1Br)c1ccccn1,9,54*,94*,9,92*,109*,93*
CC1(C(=O)NS(=O)(=O)c2cccc(F)c2)CCN1C(=O)Cc1cccs1 (stereo unspecified),·,·,·,3,·,·,·
Cc1ccc(NC(=O)c2cc(S(=O)(=O)N3CCOCC3)cn2C)c(C)c1,-5,41,·,1,·,·,·
N/C(=N\OC(=O)c1ccc2ccccc2c1)c1ccccn1,-6,66*,71*,·,53*,76*,59*
COc1cc2nc(CN(C)Cc3ccc(C(C)(C)C)cc3)[nH]c(=O)c2cc1OC,9,1,-6,-4,59*,1,58*
CCOC(=O)N1CCN(C(=O)CCn2c(=O)[nH]c3ccsc3c2=O)CC1,-5,2,5,8,4,2,·
COc1ccc(N(C(C)C(=O)NC2CCCCCC2)S(C)(=O)=O)cc1 (stereo unspecified),-9,3,-8,-6,0,4,-1
Cc1cc(C)c(C#N)c(SCC(=O)Nc2ccccc2C(N)=O)n1,·,-2,-1,·,73*,10,74*
COC(=O)C1C(=O)c2c([nH]c(C(=O)OCCOC(C)C)c2C)CC1C (stereo unspecified),-2,-20,-9,·,-9,-4,-2
SMILES,Lipid droplet,Platelet DG rel,STAT1 inh,TAG inh,PPC-1+TRAIL kill,STAT3 blocker,PPC1 cytotox
CN=c1scc(C)n1/N=C/c1ccc(O)cc1O,·,24,56*,6,71*,61*,71*
COCCNc1nc2c(c(=O)n(C)c(=O)n2C)n1Cc1cccc(C)c1,·,-5,34,-2,1,30,·
CC(=O)c1ccc(NC(=O)c2ccc(C)c(S(=O)(=O)N3CCOCC3)c2)cc1,-2,-5,·,·,·,·,·
O=C(CN1CCC(n2nnc3cc(F)ccc32)CC1)NC1CC1,·,0,-3,8,4,13,·
Cc1ccc(CNC(=O)C2(C)Oc3ccccc3NC2=O)cc1 (stereo unspecified),9,1,-3,-2,1,-3,4
CCCNC(=O)c1cc(C2CCCCN2C(=O)c2ccc(C(C)C)cc2)on1 (stereo unspecified),·,·,·,16,·,·,·
COc1ccc(/C=C/C(=O)Nc2ccccc2C(=O)O)cc1,-12,3,39*,-12,83*,51*,83*
